# Arr AP2 block = inhibitors of human beta-arrestin and AP2 interaction; inhibition, % at 10 µM; FITC-arrestin peptide / GST-AP2 beads, flow cytometry; AP2 beta2 appendage carries R879A mutation; actives 0.31% (n = 340,000); AID 504490;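 active means inhibition above a set limit, near 3 SD of compounds lacking own fluorescence, cut at about 54% in these data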;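 further: plate controls were DMSO wells for no effect and 5 µM unlabelled arrestin peptide for full effect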
#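 System: GST-AP2 R879A glutathione beads | Also added: FITC-arrestin peptide, 50 nM | Times: 12 min plus 1 h, RT | Signal: Bead flow cytometry, FITC channel | Buffer or medium: PBS with 0.05% Tween 20 and 0.1% BSA | Read-out basis: Percent drop in bead-associated FITC signal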
# AHR act = activators of human aryl hydrocarbon receptor | P35869 | AHR-responsive luciferase reporter cells, luminescence | activation, % at 5 µM | actives 2.5% (n = 320,000) | AID 2796; in the data active means activation above about 47%;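 further: 0% = vehicle wells and 100% = reference agonist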
# APOBEC3G inh = blocks human APOBEC3G single-stranded DNA deamination. AID 493012. inhibition, % at 20 µM. actives 0.28% (n = 330,000). Q9HC16. recombinant A3G, ssDNA deamination FAM/TAMRA fluorescence;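 active means inhibition of at least 40% at 20 µM, with no more than 30% in the related APOBEC3A deaminase screen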;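 further: plate controls were DMSO wells with A3G for no effect and wells lacking A3G enzyme for full effect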
# Target sequence (Q9HC16 whole entry, looked up): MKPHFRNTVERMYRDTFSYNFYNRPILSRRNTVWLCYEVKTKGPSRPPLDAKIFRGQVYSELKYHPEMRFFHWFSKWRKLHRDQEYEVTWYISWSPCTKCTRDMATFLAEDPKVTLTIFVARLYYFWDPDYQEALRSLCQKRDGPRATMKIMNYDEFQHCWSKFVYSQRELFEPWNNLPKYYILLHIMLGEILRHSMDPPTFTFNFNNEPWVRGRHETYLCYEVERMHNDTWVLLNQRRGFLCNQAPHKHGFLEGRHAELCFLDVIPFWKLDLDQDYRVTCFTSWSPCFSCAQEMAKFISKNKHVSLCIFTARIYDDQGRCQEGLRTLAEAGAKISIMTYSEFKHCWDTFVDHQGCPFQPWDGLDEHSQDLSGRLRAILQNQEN
# PolyA inhibitor = blocks polyadenylation in yeast reporter cells; S. cerevisiae SKY197-pL101 polyadenylation reporter, beta-gal luminescence; efflux-impaired pdr1/pdr3 knockout yeast; score 100 = 6 SD above DMSO; activity score, % at 12 µM; actives 0.02% (n = 300,000); AID 1875;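 active means lowest replicate activity score at least 50, where 100 means six control SD above control mean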;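 further: yeast exposed to compound for 9 h at 30 °C; higher score means more reporter readthrough which indicates perturbed polyadenylation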
# UCH37 inh = blocks the human deubiquitinase UCH37. AID 588478. Q9Y5K5. purified proteasome/UCH37, Ub-AMC cleavage fluorescence. actives 0.33% (n = 330,000). inhibition, % (test concentration not listed);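 active means mean inhibition over replicate wells above about 20%, limit read from the data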;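 further: 0% = compound-free wells with enzyme and 100% = wells lacking proteasome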
#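 assay system = human UCH37 enzyme supplied as purified proteasome complex | amount = proteasome at 0.15 nM in the dispensed enzyme solution | schedule = 30 min compound-proteasome preincubation then 25 min substrate reaction, room temperature | measured by = fluorescence, ex 355 nm, em 460 nm | benchmarks = no-proteasome wells (full inhibition) and compound-free wells (no inhibition)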
# A3A deaminase = blocks human APOBEC3A ssDNA deamination; P31941; recombinant A3A, FAM/TAMRA ssDNA deamination fluorescence; inhibition, % at 20 µM; actives 0.41% (n = 330,000); AID 493011;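 active means at least 40% inhibition at 20 µM here, with at most 30% in a related deaminase screen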;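 further: plate controls were A3A with DMSO for no effect and wells lacking A3A enzyme for full effect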
# Target sequence (P31941 whole entry, looked up): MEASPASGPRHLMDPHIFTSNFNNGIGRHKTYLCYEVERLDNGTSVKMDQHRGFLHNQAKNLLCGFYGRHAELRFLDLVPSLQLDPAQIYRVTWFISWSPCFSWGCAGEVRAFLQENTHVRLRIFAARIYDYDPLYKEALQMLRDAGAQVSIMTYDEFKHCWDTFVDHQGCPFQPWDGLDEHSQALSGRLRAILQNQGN
# The depositor's hits bear a star; / = no result given. In the library only some 3.4% were active in any assay of this set; here they are far more common.
SMILES,Arr AP2 block,AHR act,APOBEC3G inh,PolyA inhibitor,UCH37 inh,A3A deaminase
Fc1ccc(Nc2nc(-c3ccncc3)nc3ccccc23)cc1,21,52*,-12,-16,-2,-3
COc1ccc(/C(O)=C2/C(=O)C(=O)N(CCCN(C)C)C2c2ccc(Cl)cc2)cc1OC (configuration not stated),-10,1,-1,3,24*,-1
O=C(OCc1nc2ccccc2c(=O)[nH]1)c1cccs1,-9,55*,-5,0,-4,0
COc1ccc(/C=N/NC(=O)c2ccc(COc3ccccc3Cl)o2)cc1,-7,62*,1,-8,/,1
COC(=O)c1sccc1NN=C(C)c1ccc(F)c(Cl)c1,/,/,/,/,-12,/
Cc1ccccc1C(=O)Nc1cccc(C(=O)NN=Cc2ccccn2)c1,/,/,/,/,-1,/
Cc1ccc(CNC(=O)COc2cc(O)c3c(c2)OC(C)(C)CC3=O)cc1,6,-1,4,-1,2,2
COc1cc(-c2nc3ccc4ccccc4c3c3c2CCC3)ccc1O,-1,72*,-2,-17,-21,1
CN1C(=S)SC(N(O)C(=O)Nc2cccc3ccccc23)C1(C)C (configuration not stated),9,75*,12,-2,-2,0
C/C(=N\Nc1ccc(Cl)cc1)c1ccncc1,-3,68*,-2,-15,/,-4
COc1ccc(NS(=O)(=O)c2ccc(N3CCCCC3)c(N)c2)cc1,-4,-4,-1,/,4,2
CCOc1cc(/C=C2\N=C(SC(C)C(N)=O)N(c3ccc(OC(F)F)cc3)C2=O)ccc1O (configuration not stated),11,-5,-62,157*,3,-36
CN(C)c1ccc(/C=N/NC(=O)c2sccc2-n2cccc2)cc1,4,72*,-5,-32,/,-2
O=C(NN=Cc1ccc(CNS(=O)(=O)c2ccc(Cl)cc2)o1)C(=O)Nc1ccc(Oc2ccccc2)cc1,/,/,/,/,1,/
Cc1ccc(C)c2c(N)c3c(nc12)CCCCC3 (tested in a mixture with another compound),27,47*,6,3,1,5
O=C(Nc1cc(F)cc(F)c1)c1ccc(NCCc2ccccc2)c([N+](=O)[O-])c1,-5,57*,-6,1,2,-2
Nc1c(C(=O)O)cnc2c(-c3ccc(Cl)cc3)cnn12,-10,98*,3,13,-14,-1
O=C(/C=C/c1ccc(F)cc1)c1cc(Br)ccc1O,-26,5,0,7,3,0
COc1cc(NC(=O)C/C(C)=N/NC(=O)Cc2ccc(Cl)cc2)c(OC)cc1Cl,-11,81*,-7,11,/,-1
Oc1c(C=NNc2cccc3cccnc23)ccc2ccccc12,/,/,/,/,0,/
COc1ccc(C=NNC(=O)c2ccccc2Cl)cc1COc1c(F)c(F)c(F)c(F)c1F,/,/,/,/,2,/
O=C(O)CCC(=NNc1ccc(Cl)cc1)c1cccs1,/,/,/,/,2,/
Cc1nc2ccccn2c1C(=O)NN=Cc1ccc([N+](=O)[O-])o1,/,/,/,/,18,/
COc1cc(C=NNC(=O)c2c(C)nnn2-c2nonc2N)ccc1O,/,/,/,/,-10,/
c1ccc2c(Nc3nnc(-c4ccncc4)s3)cccc2c1,12,63*,-7,-18,3,-8
SMILES,Arr AP2 block,AHR act,APOBEC3G inh,PolyA inhibitor,UCH37 inh,A3A deaminase
CC(=NNc1nc(C)cc(=O)[nH]1)C1CC1,/,/,/,/,-1,/
S=c1[nH]nc(-c2cc(-c3ccccn3)nc3ccccc23)o1,-10,73*,-2,-6,/,-3
COc1ccc(Nc2cc(C(=O)N3CCc4ccccc4C3)c3ccccc3n2)c(OC)c1,/,55*,-5,0,-4,1
Cn1cncc1C#Cc1c(C=O)[nH]c2ccccc12,4,68*,-6,/,-5,0
COc1cccc(-c2nc3ccccc3s2)c1,-2,68*,5,-12,1,3
O=c1c(=Cc2ccc(O)cc2)sc2n1C(c1ccccc1)C(c1ccccc1)=NN=2 (configuration not stated),/,/,/,/,-4,/
CCC1S/C(=N/C(=O)NC2CCCCC2)NC1=O (configuration not stated),-5,-1,-1,-18,-1,-2
O=C(NN=Cc1ccc(O)cc1)c1cc[n+](Cc2ccccc2)cc1,/,/,/,/,5,/
Cc1ccc(-n2nc3cc(C)c(N)cc3n2)cc1,35,22,-6,-1,-208,-1
C=CC(=O)Nc1sc2c(c1C(N)=O)CCCC2,27,-2,-5,4,-1,-1
O=C(CSc1ncn[nH]1)Nc1nc(-c2ccccc2)cs1,6,10,1,2,28*,2
Cc1cc(C)n(-c2nc(-c3ccccc3)cs2)n1,-2,37,4,-26,2,6
NS(=O)(=O)c1ccc(NN=Cc2ccc(O)c(O)c2O)c([N+](=O)[O-])c1,/,/,/,/,10,/
Cc1nnc(NC(=O)c2cccc(S(=O)(=O)N3CCc4ccccc43)c2)s1,17,0,-9,8,27*,3
CN1CCN(CC#CC(C)(O)C2CC3C=CC2C3)CC1 (configuration not stated),13,0,-4,-2,23*,-4
O=C(Nc1c(Cl)cc(Cl)cc1-c1nc2ccccc2s1)c1ccc(Br)o1,33,61*,-5,-16,-15,2
C#CCn1cc(Cl)cc(C(=O)Nc2ccccc2)c1=O,-8,62*,-5,-3,5,0
O=C(/C=C/c1ccc2c(c1)OCO2)Nc1nncs1,-10,89*,-5,2,-57,-2
COc1ccc(C=NNc2nc3ccccc3[nH]2)cc1OC,/,/,/,/,-3,/
CCCc1nnc(NC(=O)CN2CCN(C)CC2)s1,23,3,-7,9,-2,-4
C/C(=N\NC(=O)COc1ccccc1[N+](=O)[O-])c1cccs1,-8,57*,5,-8,/,5
CCn1c(SCc2nc3ccccc3c(=O)[nH]2)nc2ccccc2c1=O,27,67*,-12,-4,-2,-4
Cc1cc(C(F)(F)Cl)n2ncc(-c3ccccn3)c2n1,-6,64*,-2,-7,4,0
Fc1ccc(-c2nc3ccccn3c2NCc2ccc3c(c2)OCO3)cc1,12,33,-7,-6,-276,-4
COc1cc(C=NNC(=O)Cc2ccccc2)cc(OC)c1OC,/,/,/,/,1,/
COc1ccc(NN=C(C#N)C(=N)N2CCCCC2)cc1,/,/,/,/,11,/

# Assay outcomes as filed in PubChem BioAssay.
